From ChEMBL document CHEMBL5303300, “EUbOPEN Chemogenomics Library - Multiplex” (2023)
“And” between values parts separate entries of the source, which are not always exact repeats. Equal entries are not always repeated.

Columns and labels:
[1] = system: HEK-293T; experiment: Multiplex assay against HEK293T; assay type: toxicity, cell-based; details: human, number of replicates 2
Method in brief: (§1)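 Compound was added to live cells that had been stained at seeding with Hoechst33342, BioTracker Green Microtubule Cytoskeleton Dye, MitoTracker Red and Annexin V Alexa Fluor 680, and imaging followed on a CQ1 microscope at 37°C and 5% CO2. CellPathfinder machine-learning gating divided cells into Hoechst high-intensity objects or normal cells, normal cells into healthy, pyknosed or fragmented nuclei, and pyknosed cells into mitotic or apoptotic. Tubulin, mitochondrial-mass and membrane-permeability phenotypes are per cents of healthy-nucleus cells.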

[2] = system: U2OS; experiment: Multiplex assay against U2OS; assay type: toxicity, cell-based; details: human, number of replicates 2; method in brief: as §1
[3] = 24 h, 1 µM, compound concentration 1 uM
[4] = 24 h, 10 µM, compound concentration 10 uM
[5] = 48 h, 1 µM, compound concentration 1 uM
[6] = 48 h, 10 µM, compound concentration 10 uM
[7] = 12 h, 1 µM, compound concentration 1 uM
[8] = 12 h, 10 µM, compound concentration 10 uM

Cc1cc(-c2cnc(N)c3c(-c4ccc5scnc5c4)csc23)n(C)n1
Population Normal (%) [1, 3]: 91% and 90%
Population Pyknosed Nuclei (%) [1, 3]: 7%
Population Tubulin-Different-Phenotype (%) [1, 3]: 38% and 39%
Total Cell Count [1, 3]: 943 and 990
Population Apoptotic (%) [1, 4]: 56% and 69%
Population Fragmented Nuclei (%) [1, 4]: 6% and 3%
Population Healthy Nuclei (%) [1, 4]: 79% and 82%
Population Hoechst High Intensity Objects (%) [1, 4]: 17% and 13%
Population Membrane Permeable-Phenotype (%) [1, 4]: 2% and 1%
Population Mitochondria Different-Phenotype (%) [1, 4]: 65%
Population Mitotic Cells (%) [1, 4]: 43% and 30%
Population Normal (%) [1, 4]: 82% and 86%
Population Pyknosed Nuclei (%) [1, 4]: 14%
Population Tubulin-Different-Phenotype (%) [1, 4]: 94% and 92%
Total Cell Count [1, 4]: 457 and 429
Population Apoptotic (%) [1, 5]: 17% and 10%
Population Fragmented Nuclei (%) [1, 5]: 14% and 9%
Population Healthy Nuclei (%) [1, 5]: 83% and 86%
Population Hoechst High Intensity Objects (%) [1, 5]: 9% and 10%
Population Membrane Permeable-Phenotype (%) [1, 5]: 6% and 2%
Population Mitochondria Different-Phenotype (%) [1, 5]: 0%
Population Mitotic Cells (%) [1, 5]: 82% and 89%
Population Normal (%) [1, 5]: 90% and 89%
Population Pyknosed Nuclei (%) [1, 5]: 2% and 4%
Population Tubulin-Different-Phenotype (%) [1, 5]: 19%
Total Cell Count [1, 5]: 2410 and 2184
Population Apoptotic (%) [1, 6]: 62% and 80%
Population Fragmented Nuclei (%) [1, 6]: 9%
Population Healthy Nuclei (%) [1, 6]: 85% and 84%
Population Hoechst High Intensity Objects (%) [1, 6]: 17%
Population Membrane Permeable-Phenotype (%) [1, 6]: 7% and 2%
Population Mitochondria Different-Phenotype (%) [1, 6]: 24% and 30%
Population Mitotic Cells (%) [1, 6]: 37% and 20%
Population Normal (%) [1, 6]: 82%
Population Pyknosed Nuclei (%) [1, 6]: 5%
Population Tubulin-Different-Phenotype (%) [1, 6]: 89% and 92%
Total Cell Count [1, 6]: 772 and 677
Population Apoptotic (%) [2, 7]: 50% and 66%
Population Fragmented Nuclei (%) [2, 7]: 8% and 7%
Population Healthy Nuclei (%) [2, 7]: 86% and 83%
Population Hoechst High Intensity Objects (%) [2, 7]: 0%
Population Membrane Permeable-Phenotype (%) [2, 7]: 0% and 1%
Population Mitochondria Different-Phenotype (%) [2, 7]: 0%
Population Mitotic Cells (%) [2, 7]: 50% and 33%
Population Normal (%) [2, 7]: 100%
Population Pyknosed Nuclei (%) [2, 7]: 4% and 8%
Population Tubulin-Different-Phenotype (%) [2, 7]: 75% and 76%
Total Cell Count [2, 7]: 46 and 136
Population Apoptotic (%) [2, 8]: 66% and 65%
Population Healthy Nuclei (%) [2, 8]: 56% and 80%
Population Hoechst High Intensity Objects (%) [2, 8]: 0%
Population Membrane Permeable-Phenotype (%) [2, 8]: 8% and 11%
Population Mitochondria Different-Phenotype (%) [2, 8]: 17% and 15%
Population Mitotic Cells (%) [2, 8]: 33% and 34%
Population Normal (%) [2, 8]: 100%
Population Pyknosed Nuclei (%) [2, 8]: 24% and 13%
Population Tubulin-Different-Phenotype (%) [2, 8]: 51% and 38%
Population Apoptotic (%) [2, 3]: 50% and 55%
Population Fragmented Nuclei (%) [2, 3]: 5% and 4%
Population Healthy Nuclei (%) [2, 3]: 87% and 86%
Population Hoechst High Intensity Objects (%) [2, 3]: 0%
Population Membrane Permeable-Phenotype (%) [2, 3]: 0% and 1%
Population Mitochondria Different-Phenotype (%) [2, 3]: 0%
Population Mitotic Cells (%) [2, 3]: 50% and 44%
Population Normal (%) [2, 3]: 100% and 99%
Population Pyknosed Nuclei (%) [2, 3]: 7% and 8%
Population Tubulin-Different-Phenotype (%) [2, 3]: 85% and 83%
Population Apoptotic (%) [2, 4]: 76% and 84%
Population Healthy Nuclei (%) [2, 4]: 56% and 80%
Population Hoechst High Intensity Objects (%) [2, 4]: 1% and 0%
Population Membrane Permeable-Phenotype (%) [2, 4]: 8% and 7%
Population Mitochondria Different-Phenotype (%) [2, 4]: 29% and 19%
Population Mitotic Cells (%) [2, 4]: 23% and 15%
Population Normal (%) [2, 4]: 98% and 99%
Population Pyknosed Nuclei (%) [2, 4]: 25% and 15%
Population Tubulin-Different-Phenotype (%) [2, 4]: 42% and 36%
Population Apoptotic (%) [2, 5]: 50% and 60%
Population Fragmented Nuclei (%) [2, 5]: 1% and 5%
Population Healthy Nuclei (%) [2, 5]: 90% and 86%
Population Hoechst High Intensity Objects (%) [2, 5]: 0%
Population Membrane Permeable-Phenotype (%) [2, 5]: 1%
Population Mitochondria Different-Phenotype (%) [2, 5]: 1%
Population Mitotic Cells (%) [2, 5]: 50% and 39%
Population Normal (%) [2, 5]: 100%
Population Pyknosed Nuclei (%) [2, 5]: 7%
Population Tubulin-Different-Phenotype (%) [2, 5]: 81% and 83%
Population Apoptotic (%) [2, 6]: 73% and 82%
Population Fragmented Nuclei (%) [2, 6]: 12% and 5%
Population Healthy Nuclei (%) [2, 6]: 52% and 78%
Population Hoechst High Intensity Objects (%) [2, 6]: 2% and 0%
Population Membrane Permeable-Phenotype (%) [2, 6]: 7%
Population Mitochondria Different-Phenotype (%) [2, 6]: 19% and 13%
Population Mitotic Cells (%) [2, 6]: 26% and 17%
Population Normal (%) [2, 6]: 97% and 99%
Population Pyknosed Nuclei (%) [2, 6]: 35% and 15%
Population Tubulin-Different-Phenotype (%) [2, 6]: 41% and 33%
